The text below walks through data of ChEMBL document CHEMBL1123134, “Diterpenoid sweeteners. Synthesis and sensory evaluation of stevioside analogues with improved organoleptic properties” (1985).

SMILES strings stand for the structures.

Holding throughout (assay type): functional
The species named for experiment [1] is Homo sapiens. Nature of the experiment: Sensory evaluation was done at a concentration of 534 p.p.m. against property of bitterness. A digest of the protocol: (§1)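 Aqueous sample solutions were tasted at about pH 7, so carboxylic acids were in ionized form.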
The species entered for experiment [2] is Homo sapiens. Briefly: Sensory evaluation was done for sweetness at a concentration of 534 p.p.m. against compound potency calculated on a molar basis. A digest of the protocol:
(§2)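 Sweetness tasted in solutions held near pH ~7, so carboxylic acids are ionized. Potency is reported two ways: on a weight basis (Pw) and on a molar basis (Pm).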

For experiment [3], the species on record is Homo sapiens. Nature of the experiment: Sensory evaluation was done for sweetness at a concentration of 534 p.p.m. against compound potency calculated on weight basis. The procedure, abridged:
as §2

For experiment [4], the species on record is Homo sapiens. Nature of the experiment: Sensory evaluation was done at a concentration of 534 p.p.m. against other properties. The procedure, abridged:
as §1

For experiment [5], the species on record is Homo sapiens. Nature of the experiment: Sensory evaluation was done at a concentration of 534 p.p.m. against property of sweetness. A digest of the protocol: as §1
For experiment [6], the species on record is Homo sapiens. Briefly: Sensory evaluation was done for sweetness at a concentration of 534 p.p.m. against sample intensity relative to 10% sucrose. A digest of the protocol:
as §2

For experiment [7], the species on record is Homo sapiens. Nature of the experiment: Sensory evaluation was done at a concentration of 631 p.p.m. against other properties. A digest of the protocol:
as §1

The species entered for experiment [8] is Homo sapiens. Briefly: Sensory evaluation was done at a concentration of 631 p.p.m. against property of bitterness. The procedure, abridged:
as §1

The species named for experiment [9] is Homo sapiens. Briefly: Sensory evaluation was done for sweetness at a concentration of 631 p.p.m. against sample intensity relative to 10% sucrose. A digest of the protocol:
as §2

Experiment [10] is filed under the species Homo sapiens. Nature of the experiment: Sensory evaluation was done at a concentration of 631 p.p.m. against property of sweetness. The procedure, abridged: as §1
The species named for experiment [11] is Homo sapiens. Nature of the experiment: Sensory evaluation was done for sweetness at a concentration of 631 p.p.m. against compound potency calculated on weight basis. The procedure, abridged: as §2
The species entered for experiment [12] is Homo sapiens. Nature of the experiment: Sensory evaluation was done for sweetness at a concentration of 631 p.p.m. against compound potency calculated on a molar basis. The procedure, abridged:
as §2

Experiment [13] is filed under the species Homo sapiens. Briefly: Sensory evaluation was done for sweetness at a concentration of 3000 p.p.m. against sample intensity relative to 10% sucrose. The procedure, abridged:
(§3)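 Sensory evaluation of the samples in solution at pH ~7, where carboxylic acids are ionized.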

Experiment [14] is filed under the species Homo sapiens. Nature of the experiment: Sensory evaluation was done for sweetness at a concentration of 3000 p.p.m. against compound potency calculated on weight basis. A digest of the protocol:
as §3

Experiment [15] is filed under the species Homo sapiens. Nature of the experiment: Sensory evaluation was done at a concentration of 3000 p.p.m. against property of sweetness. A digest of the protocol: as §3
Experiment [16] is filed under the species Homo sapiens. Briefly: Sensory evaluation was done at a concentration of 3000 p.p.m. against property of bitterness. A digest of the protocol: as §3
Experiment [17] is filed under the species Homo sapiens. Briefly: Sensory evaluation was done for sweetness at a concentration of 3000 p.p.m. against compound potency calculated on a molar basis. A digest of the protocol:
as §3

For experiment [18], the species on record is Homo sapiens. Briefly: Sensory evaluation was done at a concentration of 3000 p.p.m. against other properties. The procedure, abridged:
as §3

The species named for experiment [19] is Homo sapiens. Nature of the experiment: Sensory evaluation was done at a concentration of 550 p.p.m. against property of sweetness. A digest of the protocol:
as §1

Experiment [20] is filed under the species Homo sapiens. Briefly: Sensory evaluation was done at a concentration of 550 p.p.m. against other properties. The procedure, abridged:
as §1

For experiment [21], the species on record is Homo sapiens. Briefly: Sensory evaluation was done for sweetness at a concentration of 550 p.p.m. against compound potency calculated on weight basis. A digest of the protocol:
as §2

The species named for experiment [22] is Homo sapiens. Nature of the experiment: Sensory evaluation was done for sweetness at a concentration of 550 p.p.m. against sample intensity relative to 10% sucrose. The procedure, abridged:
as §2

The species entered for experiment [23] is Homo sapiens. Briefly: Sensory evaluation was done for sweetness at a concentration of 550 p.p.m. against compound potency calculated on a molar basis. A digest of the protocol: as §2
The species named for experiment [24] is Homo sapiens. Briefly: Sensory evaluation was done at a concentration of 550 p.p.m. against property of bitterness. The procedure, abridged:
as §1

Experiment [25] is filed under the species Homo sapiens. Briefly: Sensory evaluation was done for sweetness at a concentration of 650 p.p.m. against compound potency calculated on weight basis. The procedure, abridged:
as §2

Experiment [26] is filed under the species Homo sapiens. Nature of the experiment: Sensory evaluation was done at a concentration of 650 p.p.m. against property of bitterness. The procedure, abridged: as §1
Experiment [27] is filed under the species Homo sapiens. Briefly: Sensory evaluation was done for sweetness at a concentration of 650 p.p.m. against sample intensity relative to 10% sucrose. A digest of the protocol:
as §2

The species entered for experiment [28] is Homo sapiens. Briefly: Sensory evaluation was done at a concentration of 650 p.p.m. against other properties. A digest of the protocol:
as §1

For experiment [29], the species on record is Homo sapiens. Briefly: Sensory evaluation was done for sweetness at a concentration of 650 p.p.m. against compound potency calculated on a molar basis. The procedure, abridged:
as §2

The species named for experiment [30] is Homo sapiens. Nature of the experiment: Sensory evaluation was done at a concentration of 650 p.p.m. against property of sweetness. The procedure, abridged: as §1
For experiment [31], the species on record is Homo sapiens. Nature of the experiment: Sensory evaluation was done at a concentration of 615 p.p.m. against property of bitterness. The procedure, abridged: as §1
Experiment [32] is filed under the species Homo sapiens. Nature of the experiment: Sensory evaluation was done for sweetness at a concentration of 615 p.p.m. against sample intensity relative to 10% sucrose. A digest of the protocol: as §2
For experiment [33], the species on record is Homo sapiens. Nature of the experiment: Sensory evaluation was done at a concentration of 615 p.p.m. against other properties. A digest of the protocol:
as §1

The species entered for experiment [34] is Homo sapiens. Nature of the experiment: Sensory evaluation was done for sweetness at a concentration of 615 p.p.m. against compound potency calculated on a molar basis. The procedure, abridged: as §2
The species entered for experiment [35] is Homo sapiens. Briefly: Sensory evaluation was done at a concentration of 615 p.p.m. against property of sweetness. A digest of the protocol:
as §1

For experiment [36], the species on record is Homo sapiens. Nature of the experiment: Sensory evaluation was done for sweetness at a concentration of 615 p.p.m. against compound potency calculated on weight basis. A digest of the protocol: as §2

For the molecule `C=C1C[C@@]23CC[C@H]4[C@@](C)(CCC[C@@]4(C)C(=O)OCCCS(=O)(=O)[O-])[C@@H]2CC[C@]1(O[C@H]1O[C@H](CO)[C@@H](O)[C@H](O)[C@H]1O[C@@H]1O[C@H](CO)[C@@H](O)[C@H](O)[C@H]1O)C3.[Na+]`, the Sensory evaluation in the experiment listed under Homo sapiens [1] is on record as 4; in the experiment listed under Homo sapiens [4], 4; in the experiment listed under Homo sapiens [5], 92. The Pm in the experiment filed under Homo sapiens [2] is 360. Further, the Pw in the experiment filed under Homo sapiens [3] is 160. Also, the Ip in the experiment filed under Homo sapiens [6] came to 0.8.
Regarding `C=C1C[C@@]23CC[C@H]4[C@@](C)(CCC[C@@]4(C)C(=O)OCCC(S(=O)(=O)[O-])S(=O)(=O)[O-])[C@@H]2CC[C@]1(O[C@H]1O[C@H](CO)[C@@H](O)[C@H](O)[C@H]1O[C@@H]1O[C@H](CO)[C@@H](O)[C@H](O)[C@H]1O)C3.[Na+].[Na+]`, the values for the Sensory evaluation in the experiment filed under Homo sapiens [7], in the experiment filed under Homo sapiens [8] and in the experiment listed under Homo sapiens [10] were 4, 0 and 96, respectively. For the same molecule, in the experiment filed under Homo sapiens [9], the Ip was found to be 0.8. For the same molecule, the Pw in the experiment filed under Homo sapiens [11] is 120. In addition, the Pm in the experiment filed under Homo sapiens [12] is 310.
The molecule `CC12CC[C@](C)(C(=O)O)CC1C1=CC(=O)[C@@H]3[C@@]4(C)CC[C@H](O[C@H]5O[C@H](C(=O)O)[C@@H](O)[C@H](O)[C@H]5O[C@@H]5O[C@H](C(=O)O)[C@@H](O)[C@H](O)[C@H]5O)C(C)(C)[C@@H]4CC[C@@]3(C)[C@]1(C)CC2.N` (stereo partly specified) displayed an Ip in the experiment listed under Homo sapiens [13] of 1. Besides, in the experiment listed under Homo sapiens [14], the Pw was 33. Further, the Sensory evaluation in the experiment listed under Homo sapiens [15] worked out at 84; in the experiment listed under Homo sapiens [16], 3; in the experiment filed under Homo sapiens [18], 13. Further, the Pm in the experiment listed under Homo sapiens [17] was 90.
In the case of `C=C1C[C@@]23CC[C@H]4[C@@](C)(CCC[C@@]4(C)C(=O)OC(CCC(=O)[O-])C(=O)O)[C@@H]2CC[C@]1(O[C@@H]1O[C@@H](CO)[C@@H](O)[C@H](O)[C@@H]1O[C@@H]1O[C@@H](CO)[C@@H](O)[C@H](O)[C@@H]1O)C3.[Na+]` (stereo partly specified), the values for the Sensory evaluation in the experiment listed under Homo sapiens [19], in the experiment listed under Homo sapiens [20] and in the experiment filed under Homo sapiens [24] were 84, 10 and 2, respectively. In addition, in the experiment filed under Homo sapiens [21], the Pw was 160. The Ip in the experiment listed under Homo sapiens [22] turned out to be 0.9. Besides, in the experiment filed under Homo sapiens [23], the Pm is 380.
`C=C1C[C@@]23CC[C@H]4[C@@](C)(CCC[C@@]4(C)C(=O)OCCCCS(=O)(=O)[O-])[C@@H]2CC[C@]1(O[C@@H]1O[C@@H](CO)[C@@H](O)[C@H](O)[C@@H]1O[C@@H]1O[C@@H](CO)[C@@H](O)[C@H](O)[C@@H]1O)C3.[Na+]`: the Pw in the experiment filed under Homo sapiens [25] is 120. Further, the Sensory evaluation in the experiment filed under Homo sapiens [26] was 17; in the experiment filed under Homo sapiens [28], 4; in the experiment filed under Homo sapiens [30], 79. In the experiment filed under Homo sapiens [27], this molecule came in with an Ip of 0.8. In addition, the Pm in the experiment listed under Homo sapiens [29] is listed as 290.
For the molecule `C=C1C[C@@]23CC[C@H]4[C@@](C)(CCC[C@@]4(C)C(=O)OCCC(N)C(=O)O)[C@@H]2CC[C@]1(O[C@@H]1O[C@@H](CO)[C@@H](O)[C@H](O)[C@@H]1O[C@@H]1O[C@@H](CO)[C@@H](O)[C@H](O)[C@@H]1O)C3` (stereo partly specified), the Sensory evaluation is reported as 35 in the experiment filed under Homo sapiens [31], 5 in the experiment listed under Homo sapiens [33] and 60 in the experiment filed under Homo sapiens [35]. Besides, in the experiment filed under Homo sapiens [32], the Ip is listed as 1.2. The Pm in the experiment filed under Homo sapiens [34] is recorded as 420. Moreover, the Pw in the experiment filed under Homo sapiens [36] is 200.
